# Results published in article PMC3692342 (International Journal of Nanomedicine, 2013).
# Marks after values point to notes of the source that are not given here.
# How the values were obtained:
# ethanol-induced ulcers = assay: Ethanol-induced gastric ulcer in rats; type: in vivo, Sprague Dawley male rats
# [1] = Pharmacokinetic study in rabbits; type: in vivo, New Zealand White rabbits
# WRL-68 cells = assay: MTT cell viability assay on normal human hepatic cells; conditions: 24 hours, TQNLC concentration based on amount of TQ
# Method in brief: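 Human normal liver WRL-68 cells were grown in DMEM with 10% FBS, 100 units/mL penicillin and 0.1 mg/mL streptomycin at 37°C under 5% CO2. They were seeded at 1 × 10^5 cells/mL, held 24 h, then exposed to test compound for 24 h. MTT (2 mg/mL) was added for 1 h and A570 read. Viability is % of untreated absorbance; IC50 is the concentration giving 50% growth loss. Cisplatin served as positive control.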
# [2] = oral pretreatment 20 mg/kg 1 h before ethanol
# [3] = oral pretreatment 60 mg/Kg 1 h before ethanol
# [4] = New Zealand White, rabbit, plasma, ip, 10 mg/kg
# [5] = TQ in rabbits, single extravascular (IP) dose of TQNLC(20) 10 mg/kg, n = 3
smiles,measurement,setting,value
COc1ccc2[nH]c([S+]([O-])Cc3ncc(C)c(OC)c3C)nc2c1 (stereo not shown) [Omeprazole],PAS-positive mucus versus ulcer control group (in words),"ethanol-induced ulcers; oral 20 mg/kg, PAS staining",more PAS-positive mucus
same,Histopathology of stomach versus ulcer control group (in words),"ethanol-induced ulcers; oral 20 mg/kg, hematoxylin and eosin",improved
same,I% (inhibition percentage of ulcer area),ethanol-induced ulcers; [2],80.8%
same,UA (ulcer area),ethanol-induced ulcers; [2],183 ± 5.8^b mm^2
same,pH (gastric juice),ethanol-induced ulcers; oral pretreatment 20 mg/kg 1 h before ethanol 5 mL/kg,6.43 ± 0.2^b
"CC1=CC(=O)C(C(C)C)=CC1=O [Thymoquinone, thymoquinone]",I% (inhibition percentage of ulcer area),ethanol-induced ulcers; [3],89.1%
same,Mucus (weight of gastric mucosa),ethanol-induced ulcers; [3],3.24 ± 0.4^d
same,UA (ulcer area),ethanol-induced ulcers; [3],112.4 ± 3.2^e mm^2
same,pH (gastric juice),ethanol-induced ulcers; [3],6.5 ± 0.3^c
same,AUC(0-inf),[1]; [4],26822 ± 9.4 ng·h/mL
same,Cmax,[1]; [4],4810 ± 55.5 ng/mL
same,Tmax,[1]; [4],3.96 ± 0.19 h
same,half-life,[1]; [4],4.493 ± 0.015 h
same,CL (clearance),[1]; [5],11.8 ± 0.517 mL/min/kg
same,Vd (volume of distribution),[1]; [5],4.32 ± 0.34 L/kg
N.N.[Cl][Pt][Cl] [cisplatin],IC50 (concentration causing 50% loss of cell growth),WRL-68 cells,5.1 ± 0.28 µg/mL
